LMPTP inh: LMPTP phosphatase inhibitors, primary screen, biochemical, fluorescence intensity, uHTS | Low molecular weight phosphotyrosine protein phosphatase (Homo sapiens), P24666 | recombinant LMPTP-A, OMFP fluorogenic substrate | inhibition, % at 20 µM | 0.22% of 360,000 active;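 active means compounds that cut the enzyme signal by at least half of the control window in the single-dose screen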
Target sequence (P24666 whole entry, looked up): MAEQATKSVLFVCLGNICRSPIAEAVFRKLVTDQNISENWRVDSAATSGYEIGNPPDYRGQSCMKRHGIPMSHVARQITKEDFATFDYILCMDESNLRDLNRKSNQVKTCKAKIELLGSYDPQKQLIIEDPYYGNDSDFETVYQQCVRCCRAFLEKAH
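Test system – LMPTP-A phosphatase enzyme · Quantity – 0.625 nM LMPTP-A final · Reagent – OMFP substrate, 400 µM final · Dosing – one test concentration per compound, 20 µM, with 3% DMSO overall · Timing – 50 min enzyme reaction at room temperature, protected from light · Detection – fluorescence intensity · Controls – substrate-only low control, DMSO enzyme-plus-substrate high control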
STEP inh: STEP phosphatase inhibitors, primary screen, biochemical, fluorescence intensity, uHTS. Tyrosine-protein phosphatase non-receptor type 5 (Homo sapiens), P54829. recombinant STEP, OMFP fluorogenic substrate. inhibition, % at 20 µM. 0.25% of 360,000 active. AID 588621, 2011;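 active means inhibition at 20 µM, scaled per plate between control wells, above about 37%, limit read from the data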
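material = STEP tyrosine phosphatase | reagent = fluorogenic phosphatase substrate OMFP at 25 µM final | doses = single compound dose of 20 µM, 1% DMSO final | schedule = 20 min reaction, room temperature, in the dark | measured by = fluorescence, 480/540 nm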
SUMO1 PPI mod: modulators of SUMO1 protein-protein interactions, primary screen, biochemical, uHTS | SUMO1 binding to a labelled peptide, TR-FRET, 1 h | inhibition, % at 20 µM | 0.33% of 360,000 active | Small ubiquitin-related modifier 1 (Homo sapiens), P63165 | AID 602429, 2012; in the data active means inhibition above about 37%
Target sequence (P63165 whole entry, looked up): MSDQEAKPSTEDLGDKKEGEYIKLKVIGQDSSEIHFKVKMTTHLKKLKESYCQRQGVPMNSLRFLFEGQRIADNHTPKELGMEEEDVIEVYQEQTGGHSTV
DNMT1 inh: human DNMT1 methyltransferase inhibitors, primary screen, biochemical, molecular beacon, fluorescence, HinP1I cleavage, uHTS. DNA (cytosine-5)-methyltransferase 1 (Homo sapiens), P26358. inhibition (reported as % activation of signal), % at 10 µM. 0.83% of 360,000 active. AID 588458, 2011; in the data active means inhibition above about 50%
Scp-1 inhibitor: Scp-1 phosphatase inhibitors, primary screen, biochemical, colorimetric, uHTS; AID 493091, 2011; Recombinant Scp1, phosphopeptide, malachite green phosphate absorbance; 0.88% of 340,000 active; inhibition, % at 20 µM; Carboxy-terminal domain RNA polymerase II polypeptide A small phosphatase 1 (Homo …;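 active means inhibition above about 50% at 20 µM, limit read from the data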
Target sequence (Q9GZU7 76-261 limits assumed): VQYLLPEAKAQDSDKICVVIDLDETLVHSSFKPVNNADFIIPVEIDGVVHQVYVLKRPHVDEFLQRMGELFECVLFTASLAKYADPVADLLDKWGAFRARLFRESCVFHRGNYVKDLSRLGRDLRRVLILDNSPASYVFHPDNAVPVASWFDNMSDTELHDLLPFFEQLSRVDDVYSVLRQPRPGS
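assay system = SCP-1 phosphatase catalytic domain, residues 76-261 | buffer or medium = 50 mM Tris acetate pH 5.5, 0.005% Tween-20, 10 mM MgCl2 | incubation = enzyme reaction 45 min at room temperature, colour 5 min, stabilisation 30 min | signal = Phosphate-binding colour reagent, absorbance read at 630 nm | measure = % inhibition at 20 µM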
Scp1 confirm: Scp-1 phosphatase inhibitors, retest, confirmation, biochemical, colorimetric, single concentration; shares compounds with Scp-1 inhibitor; recombinant SCP-1 catalytic domain, phosphate release, malachite green absorbance; inhibition, % at 20 µM; 61% of 2,500 active; AID 540281, 2011
Scp-1 MG ctr: colorimetric readout interference by compounds, confirmation, artefact control for Scp-1 inhibitor project, biochemical, single concentration. Colorimetric interference counterscreen, malachite green absorbance 630 nm. 2,500 tested, under 10 active. apparent inhibition (interference), % at 20 µM. shares compounds with Scp-1 inhibitor;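 further: compounds added after enzyme reaction finished so only phosphate colour detection is probed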
Scp-1 Tm shift: Scp-1 binding by thermal shift, confirmation, orthogonal assay for Scp-1 inhibitor project, biophysical, differential scanning fluorimetry. shares compounds with Scp-1 inhibitor. Recombinant SCP1, Sypro Orange thermal shift Tm. thermal shift relative to vanadate control, % at 40 µM. 25% of 1,500 active;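 active means substances whose mean melting-temperature shift, as a percentage of the reference inhibitor's shift, reaches about 5.3%, limit read from the data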
Numbers stand for hits; . = inactive; / = not tested or not shown. Most compounds without a hit are left out; they make up all but 1.7% or so of the library.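 How the source made its calls, unless noted: active means inhibition of at least 30% at 20 µM; inactive means the rest.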

SMILES	LMPTP inh	STEP inh	SUMO1 PPI mod	DNMT1 inh	Scp-1 inhibitor	Scp1 confirm	Scp-1 MG ctr	Scp-1 Tm shift
C[n+]1ccc(C(=O)N/N=C/c2ccco2)cc1	.	.	.	.	60	.	.	/
COc1cc(C#Cc2c(C=O)n(C)c3ccccc23)cc(OC)c1	.	.	.	.	.	/	/	/
O=C(NCCCN1CCCC1=O)Nc1ccccc1F	.	.	.	.	.	.	.	/
CCOC(=O)c1ccc(NC(=O)C2CCN(S(=O)(=O)CC)CC2)cc1	.	.	.	.	.	/	/	/
O=S1(=O)NC(CC2=CCCCC2)C2CCCCC2O1 (centres undefined)	.	.	.	.	50	.	.	/
CCn1c(C)c2c([n+]1CC)CC(C)(C)CC2=O	.	.	.	.	55	75	.	.
Cc1ccc(NC(=O)c2cccc(C(=O)Nc3ccc(C)cc3C(=O)O)c2)c(C(=O)O)c1	.	.	.	.	57	54	.	.
CCN(CC)C(=O)[C@H]1CC(CC(=O)NC(C)(C)C)C(=O)N2CCc3c([nH]c4ccccc34)[C@]12C (some centres undefined)	.	.	.	.	.	/	/	/
O=C(Nc1cccc(F)c1)C1CCCN1S(=O)(=O)c1cccc2cccnc12 (centres undefined)	.	.	.	.	.	/	/	/
COc1ccc(-c2nc(CC(=O)Nc3cccc(S(=O)(=O)NC4=NCCC4)c3)cs2)cc1	.	.	.	.	.	/	/	/
Cc1ccc(S(=O)(=O)NC(=O)c2ccc(-c3ccc(C)c4ccccc34)o2)cc1	.	.	.	.	61	77	.	.
COc1ccc(CNC(=O)C2CCCN(S(=O)(=O)c3ccccc3)C2)cc1 (centres undefined)	.	.	.	.	.	/	/	/
COc1ccc(S(=O)(=O)NCCN2CCOCC2)c(C)c1C	.	.	.	.	81	.	.	/
O=C(O)c1cccc(-c2ccc(/C=N/Nc3ccc([N+](=O)[O-])cc3)o2)c1	.	.	.	.	.	/	/	/
COc1ccc(C(CNC(=O)Cc2cccs2)N(C)C)cc1 (centres undefined)	.	.	.	.	.	/	/	/
Cc1nn(C)c(C(=O)NNC(=O)Nc2cccc(C(F)(F)F)c2)c1Cl	.	.	.	.	.	/	/	/
COC(=O)CSc1nc(SCc2ccccc2Cl)nc2c1CCCC2	.	.	.	.	53.4	.	.	/
CC(C)(C)NCC(O)COc1cccc2c1CCC(=O)N2 (centres undefined)	.	.	.	.	.	/	/	/
COc1c(O)cc2c(c1O)[C@@H]1OC(CO)C(O)C(O)[C@H]1OC2=O (some centres undefined)	.	.	.	.	.	.	.	/
CCCOc1ccc(-c2nnc(-c3cccs3)o2)cc1	.	.	.	.	67	.	.	/
CC(=O)Nc1ccc(S(=O)(=O)N/N=C/c2ccc(C)o2)cc1	.	.	.	.	67	.	.	/
C[C@H](CO)N1C[C@H](C)[C@@H](CN(C)Cc2ccc(C(=O)O)cc2)Oc2c(NS(=O)(=O)c3cccs3)cccc2C1=O	.	.	.	.	50.4	.	.	/
Cc1cc(C)cc(Cn2c3ccc(NC(=O)NCc4ccc(F)cc4)cc3c(=O)n2C)c1	.	.	.	.	/	/	/	/
CCC(C)c1ccccc1NC(=O)c1[nH]c(C)c(C(C)=O)c1C (centres undefined)	.	.	.	.	54	.	.	/
C[N+]1(CCCCCCC(=O)/C=N/O)CCCCCC1	.	.	.	.	96	.	.	/
SMILES	LMPTP inh	STEP inh	SUMO1 PPI mod	DNMT1 inh	Scp-1 inhibitor	Scp1 confirm	Scp-1 MG ctr	Scp-1 Tm shift
O=C1CCC(C(=O)N2CCN(c3ccccc3)CC2)CN1Cc1ccc(Cl)cc1 (centres undefined)	.	.	.	.	/	/	/	/
CCOC(=O)N1CCC(NC(=O)c2cn(-c3ccc(OC)cc3)c(=O)c3ccccc23)CC1	.	.	.	.	.	/	/	/
CC1(C)OC(=O)C(=Cc2ccc(-c3ccc(Cl)c(C(=O)O)c3)o2)C(=O)O1	.	.	.	52.3	57.0	56.6	.	.
Cn1c(=O)oc2cc(S(=O)(=O)NCCC(=O)NCCc3ccc(Cl)cc3)ccc21	.	.	.	.	.	/	/	/
Fc1ccc2cnc(-c3ccccc3)c(-c3ccc(C(F)(F)F)cc3)c2c1	.	.	.	.	72	.	.	/
Cn1c(=O)c(=O)n(C)c2cc(S(=O)(=O)N3CCCC3C(=O)NCc3cccnc3)ccc21 (centres undefined)	.	.	.	.	.	.	.	/
CON=C(C(=O)NC1C(=O)N2C(C(=O)O)=C(CSc3nc(=O)c(=O)[nH]n3C)CSC12)c1csc(N)n1 (centres undefined)	.	.	.	.	64.6	51.9	.	.
O=C1NC(=S)SC1=Cc1cc(Br)ccc1O	.	.	.	.	67.2	.	.	/
Oc1c(Br)cc(/C=N/n2c(-c3ccccc3)n[nH]c2=S)cc1Br	.	.	.	.	56.0	79.5	.	9.1
Cc1ccc(NC2CCCN(C(=O)CCc3scnc3C)C2)cc1C (centres undefined)	.	.	.	.	55.0	.	.	/
CC1CCN(C(=O)COC(=O)/C=C/c2ccco2)CC1	.	.	.	.	65	.	.	/
Cc1ccc2c(=O)cc(C(=O)NCCc3ccc(S(N)(=O)=O)cc3)oc2c1	.	.	.	.	95	70	.	.
O=C(c1cccc(-c2ccc(O)cc2)c1)N1CCN(c2ccc(F)cc2)CC1	.	.	.	.	.	/	/	/
CCC(C)(C)n1nnnc1C(c1ccc(C)cc1)N1CCN(Cc2ccc3c(c2)OCO3)CC1 (centres undefined)	.	.	.	.	66	.	.	/
Cc1cc(C)c(NC(=S)N(CCc2ccncc2)C(C)C)c(C)c1	.	.	.	.	61	.	.	/
COc1ccc(CN2C(=O)C(CC(=O)NCCCCc3ccccc3)CC(C(=O)N3CCCCCC3)=C2C)cc1 (centres undefined)	.	/	.	/	/	/	/	/
CCCN1C(=O)c2cc(C(=O)NC3CCCCCC3)ccc2C1O (centres undefined)	.	.	.	.	60.4	.	.	/
Cc1ccc(S(=O)(=O)N2CCN(C(=O)Cn3c(=O)cnc4ccccc43)CC2)cc1	.	.	.	.	.	/	/	/
COc1cccc(NC(=O)c2cccc(N3C(=O)C4C5C=CC(C5)C4C3=O)c2)c1 (centres undefined)	.	.	.	.	.	/	/	/

Bioassay records deposited in PubChem BioAssay by Sanford-Burnham Center for Chemical Genomics.
